Assay results: ChEMBL document CHEMBL3091326, “Design, synthesis, and evaluation of curcumin-derived arylheptanoids for glioblastoma and neuroblastoma cytotoxicity” (Bioorg Med Chem Lett, 2013)

Columns and labels:
[1] = Cytotoxicity against human U87MG cells after 5 days by methylene blue staining assay; assay type: functional, cell-based, U-87MG ATCC; conditions: U-87 MG, 120 h
Method in brief: (§1)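 Cells exposed in triplicate to vehicle or increasing compound concentrations; survival read 5 days post-exposure. Cell mass quantified by methylene blue staining, dye solubilized in 0.1N HCl, absorbance at 610nm. Mean and standard deviation; significance vs media control by Dunnett's multiple comparisons test. IC50 derived from dose-response data.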

SK-N-FI = test: Cytotoxicity against human SK-N-FI cells after 5 days by methylene blue staining assay; assay type: functional, cell-based; conditions: 120 h; method in brief: as §1
SK-N-SH = test: Cytotoxicity against human SK-N-SH cells after 5 days by methylene blue staining assay; assay type: functional, cell-based; conditions: 120 h; method in brief: as §1
[2] = Cytotoxicity against human CD34-positive blood stem/progenitor cells at 0.3 to 30 uM after 10 to 14 days by inverted light microscopic analysis; assay type: cell-based
Method in brief: (§2)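 Human CD34+ progenitor cells isolated from umbilical cord blood, treated in triplicate at 0.3, 3.0 and 30 µM in colony-forming unit assays. Progenitor cell (colony) frequency determined after 14 days; compared against control.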

[3] = Cytotoxicity against human CD34-positive blood stem/progenitor cells at 30 uM after 10 to 14 days by inverted light microscopic analysis relative to control; assay type: cell-based; method in brief: as §2
[4] = Cytotoxicity against p53-knockdown human U87MG cells after 5 days by methylene blue staining assay; assay type: functional, cell-based, U-87MG ATCC; conditions: U-87 MG, 120 h; method in brief: as §1
[5] = Cytotoxicity against human U87MG cells expressing sh-GFP after 5 days by methylene blue staining assay; assay type: functional, cell-based, U-87MG ATCC; conditions: U-87 MG, 120 h; method in brief: as §1

COc1cc(/C=C/C(=O)CC(=O)/C=C/c2ccc(O)c(OC)c2)ccc1O [CURCUMIN]
IC50 [1]: 8.1 µM
IC50 (SK-N-FI): 11.3 µM
IC50 (SK-N-SH): 6.4 µM

COc1cc(OC)c(C(C#CCCc2ccc(O[Si](C)(C)C(C)(C)C)cc2)CC(=O)c2ccc(OC(C)=O)cc2)c(OC)c1 (centres undefined)
IC50 [1]: 8 µM
IC50 (SK-N-FI): 22.1 µM
Activity [2]: Non-toxic
Activity [3]: 20%
IC50 [4]: 7 µM
IC50 (SK-N-SH): 11.7 µM
IC50 [5]: 6.9 µM

COc1cc(OC)c(C(C#CCCc2ccc(O[Si](C)(C)C(C)(C)C)cc2)CC(=O)c2ccc(O)cc2)c(OC)c1 (centres undefined)
IC50 [1]: 7.5 µM
IC50 (SK-N-FI): 31.1 µM
Activity [2]: Non-toxic
IC50 [4]: 7 µM
IC50 (SK-N-SH): 18.1 µM
IC50 [5]: 7 µM

COc1cc(OC)c(C(C#CCCc2ccc(O[Si](C)(C)C(C)(C)C)cc2)CC(=O)c2ccc(O[Si](C)(C)C(C)(C)C)cc2)c(OC)c1 (centres undefined)
IC50 [1]: 19.1 µM
IC50 (SK-N-FI): > 100 µM
IC50 (SK-N-SH): 48.8 µM
